Source: PubChem BioAssay (The Scripps Research Institute Molecular Screening Center)
M5 PAM = CHRM5 positive allosteric modulation | P08912 | CHO-K1 hM5, Fluo-8 calcium, ACh EC20 PAM; 0% = ACh EC20, 100% = ACh EC100 | activation, % at 3 µM | 0.3% of 360,000 active;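 active = activation above the run cutoff, the mean activation of all test compounds plus 3 SD, cut at about 18% in these data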
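Assay system: CHO-K1 hM5 cells / Incubation: Fluo-8 loading 80 min at 37 °C plus 30 min room temperature / Technique: Fluo-8 calcium dye fluorescence, kinetic read / Repeats: single replicate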
M5 antag = blocks acetylcholine activation of human M5 receptor | inhibition, % at 3 µM | P08912 | CHO-hM5 cells, Fluo-8 calcium fluorescence, ACh EC80 | 0.59% of 360,000 active | AID 624040;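 active = inhibition above a per-plate cutoff, the mean of that plate's test compounds plus 3 SD, cut at about 27% in these data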;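 note: 0% = acetylcholine EC80 with DMSO and 100% = DMSO without agonist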
CHRM5 agonist = agonists of human muscarinic M5 receptor (CHRM5) | P08912 | CHO-K1 hM5 cells, Fluo-8 calcium fluorescence; 0% DMSO wells, 100% maximal acetylcholine response | activation, % at 3 µM | 0.19% of 360,000 active | AID 624037;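 active = activation above the run's mean over test compounds plus 3 SD, cut at about 23% in these data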;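 note: signal is peak over basal fluorescence ratio across the kinetic read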
M4 ag = agonists of human muscarinic M4 receptor (CHRM4); P08173; CHO-K1 hM4/Gqi5, Fluo-8 calcium fluorescence; vehicle 0%, full acetylcholine response 100%; activation, % at 3 µM; 0.14% of 360,000 active;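 active = activation above the run mean over all test wells plus 3 SD, cut at about 32% in these data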;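 note: peak over basal fluorescence ratio per well then scaled between controls; 0% = DMSO wells and 100% = acetylcholine at EC100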
Target sequence (P08173 whole entry, looked up): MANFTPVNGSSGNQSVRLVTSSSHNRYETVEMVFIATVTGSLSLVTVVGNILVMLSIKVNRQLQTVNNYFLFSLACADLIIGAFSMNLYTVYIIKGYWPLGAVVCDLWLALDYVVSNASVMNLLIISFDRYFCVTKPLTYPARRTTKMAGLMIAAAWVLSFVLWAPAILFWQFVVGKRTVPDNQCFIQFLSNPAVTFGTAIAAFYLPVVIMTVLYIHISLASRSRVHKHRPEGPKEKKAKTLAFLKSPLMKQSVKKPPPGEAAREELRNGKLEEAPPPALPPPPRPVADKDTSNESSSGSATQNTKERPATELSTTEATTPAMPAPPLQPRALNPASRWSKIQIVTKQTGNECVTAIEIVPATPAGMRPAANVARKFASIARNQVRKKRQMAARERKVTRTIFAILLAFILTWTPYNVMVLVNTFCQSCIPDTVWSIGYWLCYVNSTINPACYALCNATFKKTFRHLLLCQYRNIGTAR
M4 PAM = CHRM4 positive allosteric modulation | P08173 | CHO-K1 hM4/Gqi5, Fluo-8 calcium fluorescence, ACh EC20; 0% = ACh EC20, 100% = maximal ACh | activation, % at 3 µM | 0.4% of 360,000 active | AID 624126;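 active = activation above its plate's cutoff, the mean activation of sample wells plus 3 SD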
M4 antag = antagonists of human muscarinic M4 receptor (CHRM4) | P08173 | CHO-hM4 cells, ACh EC80, Fluo-8 calcium fluorescence | inhibition, % at 3 µM | 0.73% of 360,000 active;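 active = inhibition above its plate's cutoff, the mean inhibition of sample wells plus 3 SD, cut at about 27% in these data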;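 note: 0% = acetylcholine EC80 with DMSO and 100% = DMSO without agonist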
Active calls of the source: *. An excerpt weighted towards active compounds, which were near 1.8% of everything screened.

SMILES	M5 PAM	M5 antag	CHRM5 agonist	M4 ag	M4 PAM	M4 antag
COc1ccc(-n2nc([N+](=O)[O-])c(=NC3CCN(Cc4ccccc4)CC3)n2O)cc1	-3	1	-9	0	-18	28*
Cc1nc2scc(C)n2c(=O)c1S(=O)(=O)NCC1CCN(Cc2ccc(Cl)cc2)CC1	-2	3	-8	1	-14	65*
Cn1cc(Cl)c(C(=O)OCC(=O)Nc2ccccc2)n1	-1	47*	6	1	12	1
COc1ccc2cc(-c3cc(C(=O)OCC(=O)NC4CCS(=O)(=O)C4)c4ccccc4n3)ccc2c1 (stereo not drawn)	-2	3	0	2	-1	9
O=C(NCC1CC1)c1ccc(-c2cn[nH]c2)c2ccoc12	0	4	0	1	0	4
Cc1onc(-c2c(F)cccc2Cl)c1C(=O)Nc1ccc(S(=O)(=O)N2CCOCC2)cc1	-1	10	-1	4	0	-2
CCCCCCCNC(=O)CN1C(=O)CSc2ccc(S(=O)(=O)N3CCOCC3)cc21	-7	30*	-6	2	-1	4
CCNc1ccc(C(=O)OCC(=O)NCCN2C(=O)CSC2=O)cc1[N+](=O)[O-]	22*	-10	5	3	6	-8
OC(c1ccccc1)c1nc(-c2cc(F)cc(F)c2)cs1 (stereo not drawn)	2	4	1	0	9	-5
CCN(CC)S(=O)(=O)c1ccc(C(=O)NCC(=O)NCCCc2ccccc2)cc1	0	14	1	1	-8	1
Nc1nc2cc3c(cc2cc1C(=O)NCc1ccc(F)cc1)OCO3	-19	27*	11	15	-7	11
Cc1c(C(=O)N/N=C/c2ccc(N3CCOCC3)cc2)nc2ccccn12	-3	6	1	0	-9	0
Cc1ccc(C(=O)/C=C/Nc2cccc(O)c2)cc1	35*	18	-1	-1	18	-2
Oc1ccc(C=NN=Cc2ccco2)c(O)c1	-2	0	6	0	0	-2
N#CC(C#N)=C1C=C2C=C(N3CCOCC3)CCC2CC1 (stereo not drawn)	-16	24	37*	52*	-25	29*
Cn1nc(C(C)(C)C)cc1C(=O)N1CCCC(C)(C(=O)NS(=O)(=O)C2CC2)C1 (stereo not drawn)	3	-4	2	1	4	4
COc1ccc(-n2c(Cc3cccn3C)nnc2SCC(=O)Nc2cccc(OC)c2)cc1	-6	4	4	-1	18*	-5
Nc1ccc(NC(=O)c2cccc(C(=O)Nc3ccc(N)cc3Cl)c2)c(Cl)c1	-4	11	-1	1	4	4
CC(=O)c1ccccc1OCC(O)CN1CCN(C(c2ccccc2)c2ccccc2)CC1 (stereo not drawn)	-31	17	-11	1	-23	35*
COc1cccc(NC(=O)Nc2cc(Cl)ccc2C)c1	-7	32*	0	10	-4	-4
Cc1ccc(C(c2sc3nc(C)nn3c2O)N2CCN(c3ccccc3F)CC2)cc1 (stereo not drawn)	19*	-1	-9	0	5	7
CCOc1ccccc1Oc1c(C)oc2c(CN3CCN(CCO)CC3)c(O)ccc2c1=O	10	-6	1	1	2	-5
N#Cc1ccc(C(=O)Nc2nnc(-c3cccs3)o2)cc1	0	8	0	0	4	-7
CCN(CC)CCC(O)(c1ccccc1)C1CCCCC1 (stereo not drawn)	-33	89*	-22	0	-16	85*
O=C(CC[C@H]1O[C@@H](n2cnc3c(NC(=O)c4ccccc4)ncnc32)[C@H](O)[C@@H]1O)NCC1CCCO1 (stereo partly drawn)	1	-4	3	2	20*	-22
O=C(NC1CCN(Cc2ccccc2)CC1)C1COc2ccccc2O1 (stereo not drawn)	-43	64*	-13	2	-14	18
CC1(Cc2ccccc2C#N)C(=O)Nc2ccc(-c3ccccc3)cc21 (stereo not drawn)	2	-1	0	2	1	2
